Assay results published in ChEMBL document CHEMBL3856209, “Novel pyrazolopyridine derivatives as potential angiogenesis inhibitors: Synthesis, biological evaluation and transcriptome-based mechanistic analysis” (Eur J Med Chem, 2016).
pIC50: −log10 of the molar value. The source made the active and inactive calls. The calls are words filed in the database; no cut-off is given here.

Experiments:
Mus musculus [1] = test: Toxicity in C57BL/6 mouse allografted with mouse LLC cells at 0.05 to 0.2 mg/kg, ip administered thrice a week for 2 weeks starting 24 hrs before tumor implantation by clinical test; assay type: organism-based; conditions: in vivo
How it was run: (§1)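 Male C57BL/6 mice, 6–8 weeks old, in groups of 5–6, received 5×10^5 LLC cells sc in the right flank. Compound (0.05–0.2 mg/kg) or DMSO vehicle was given ip thrice weekly for 2 weeks, starting 24 h before implantation. Mice were weighed and examined clinically every other day. At end-point, kidney, lung, spleen, liver and heart sections were H&E-stained and examined microscopically.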

HUVEC (Homo sapiens) [2] = test: Antiproliferative activity against human HUVEC cells assessed as decrease in VEGF-165-induced cell growth at 0.5 to 2 uM after 24 to 48 hrs by CyQUANT cell proliferation assay
Lewis lung carcinoma = test: Antiangiogenic activity in mouse LLC cells allografted in C57BL/6 mouse assessed as decrease of microvessel density in tumor at 0.2 mg/kg, ip administered thrice a week for 2 weeks starting 24 hrs before tumor implantation measured post last dose by IHC analysis; assay type: functional, organism-based
How it was run: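 Male 6–8 week C57BL/6 mice (groups of 5–6) inoculated sc in the right flank with 5×10^5 LLC cells. Compound (0.2 mg/kg) or DMSO vehicle given ip thrice weekly for 2 weeks, starting 24 h before implantation. Tumors measured by caliper every other day. At end-point, anti-CD31 IHC (1:100) of tumor sections, with immunoreactive cells counted in six high-power fields.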

HUVEC [3] = test: Antiangiogenic activity in HUVEC assessed as inhibition of VEGF-165-induced tube formation at 0.2 to 2 uM after 24 hrs by matrigel assay; assay type: functional, cell-based; conditions: Homo sapiens
How it was run: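 HUVEC seeded at 2×10^4 cells/well on growth factor-reduced Matrigel after pre-starvation, then given compound or vehicle (up to 0.1% v/v DMSO), with or without VEGF-165, for 24 h. Fixed in ice-cold ethanol and stained with haematoxylin-eosin. Tube-like structures counted in at least 5 fields/well and expressed as % of vehicle control; replicates from two independent experiments.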

HUVEC [4] = test: Inhibition of total protein tyrosine kinase activity in serum-starved HUVEC at 1 to 4 uM after 2 hrs; assay type: cell-based; conditions: Homo sapiens
Mus musculus [5] = test: Toxicity in C57BL/6 mouse allografted with mouse LLC cells assessed as effect on vital organs at 0.05 to 0.2 mg/kg, ip administered thrice a week for 2 weeks starting 24 hrs before tumor implantation by haematoxylin-eosin staining-based microscopic analysis; assay type: organism-based; conditions: in vivo; how it was run: as §1
HUVEC [6] = test: Inhibition of VEGF-165-induced HUVEC chemotactic migration at 0.2 to 2 uM after 6 hrs by transwell assay; assay type: functional, cell-based; conditions: Homo sapiens
How it was run: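 Serum-starved HUVEC were pre-treated overnight with compound or vehicle in 5% FBS medium. Cells were then seeded at 6×10^4 per upper Transwell chamber (8 µm pores) and migrated for 6 h toward VEGF-165 (50 ng/mL) or starvation medium. Migrated cells were ethanol-fixed, stained with H&E and counted in five fields per well. Results are % of control from at least two independent experiments.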

[7] = molecular target: Vascular endothelial growth factor receptor 2 (Homo sapiens) (UniProt P35968); test: Inhibition of VEGF-165-induced VEGFR2 autophosphorylation at Tyr1175 in serum-starved HUVEC at 2 uM preincubated for 2 hrs followed by VEGF-165 induction measured after 5 mins by Western blot analysis; assay type: cell-based
Vascular endothelial growth factor receptor 2 (Homo sapiens), sequence (P35968 whole entry): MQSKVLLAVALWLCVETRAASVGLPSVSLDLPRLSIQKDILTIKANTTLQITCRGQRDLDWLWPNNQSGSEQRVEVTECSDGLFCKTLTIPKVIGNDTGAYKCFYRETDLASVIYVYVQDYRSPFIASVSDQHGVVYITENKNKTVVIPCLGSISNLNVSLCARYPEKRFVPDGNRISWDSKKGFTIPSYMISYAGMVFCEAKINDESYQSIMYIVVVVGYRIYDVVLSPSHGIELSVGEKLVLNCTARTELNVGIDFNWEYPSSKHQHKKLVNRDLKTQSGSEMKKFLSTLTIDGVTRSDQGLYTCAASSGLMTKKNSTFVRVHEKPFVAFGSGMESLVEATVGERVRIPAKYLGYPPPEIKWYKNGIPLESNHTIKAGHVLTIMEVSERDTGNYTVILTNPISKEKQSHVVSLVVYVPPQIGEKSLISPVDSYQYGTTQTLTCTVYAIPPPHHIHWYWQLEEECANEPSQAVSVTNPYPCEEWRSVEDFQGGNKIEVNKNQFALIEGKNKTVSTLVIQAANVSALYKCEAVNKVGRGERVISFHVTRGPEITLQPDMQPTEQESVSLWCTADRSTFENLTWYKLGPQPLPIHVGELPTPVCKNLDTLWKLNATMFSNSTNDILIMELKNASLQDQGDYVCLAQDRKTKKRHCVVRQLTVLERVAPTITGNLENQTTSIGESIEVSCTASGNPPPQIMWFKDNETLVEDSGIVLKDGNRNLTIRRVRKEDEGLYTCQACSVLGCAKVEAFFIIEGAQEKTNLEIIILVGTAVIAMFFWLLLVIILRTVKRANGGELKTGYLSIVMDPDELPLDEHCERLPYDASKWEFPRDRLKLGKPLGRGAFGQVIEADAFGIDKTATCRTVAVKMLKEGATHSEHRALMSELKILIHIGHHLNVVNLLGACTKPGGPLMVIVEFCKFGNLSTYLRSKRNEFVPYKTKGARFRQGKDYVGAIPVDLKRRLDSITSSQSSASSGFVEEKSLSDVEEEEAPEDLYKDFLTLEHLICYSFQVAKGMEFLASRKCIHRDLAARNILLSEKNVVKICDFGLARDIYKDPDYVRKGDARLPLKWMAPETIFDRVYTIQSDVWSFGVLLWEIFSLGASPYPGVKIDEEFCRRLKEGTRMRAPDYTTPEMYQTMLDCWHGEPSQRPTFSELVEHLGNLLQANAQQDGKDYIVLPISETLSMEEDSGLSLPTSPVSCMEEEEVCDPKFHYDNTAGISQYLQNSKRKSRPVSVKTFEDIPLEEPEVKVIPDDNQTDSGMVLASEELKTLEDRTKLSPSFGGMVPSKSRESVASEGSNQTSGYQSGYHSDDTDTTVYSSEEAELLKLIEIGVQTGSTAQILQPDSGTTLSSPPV
How it was run: (§2)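 Serum-starved HUVEC were given 2 µM compound or vehicle for 2 h, then VEGF-165 (50 ng/mL) or PBS for 5 min. Lysates with equal protein were run on SDS-PAGE and immunoblotted for phospho-VEGFR2 (Tyr951, 996, 1056, 1175), p-AKT Ser473, p-ERK1/2 and the total proteins. Detection was by ECL with densitometry. Phospho signals were normalized to total protein, n = 3.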

[8] = molecular target: Vascular endothelial growth factor receptor 2 (Homo sapiens) (UniProt P35968); test: Inhibition of VEGF-165-induced VEGFR2 autophosphorylation in serum-starved HUVEC assessed as decrease in AKT phosphorylation at 2 uM preincubated for 2 hrs followed by VEGF-165 induction measured after 5 mins by Western blot analysis; assay type: cell-based; how it was run: as §2
[9] = molecular target: Vascular endothelial growth factor receptor 2 (Homo sapiens) (UniProt P35968); test: Inhibition of VEGF-165-induced VEGFR2 autophosphorylation in serum-starved HUVEC assessed as decrease in ERK1/2 phosphorylation at 2 uM preincubated for 2 hrs followed by VEGF-165 induction measured after 5 mins by Western blot analysis; assay type: cell-based; how it was run: as §2
[10] = Antiproliferative activity against human EAhy926 cells assessed as decrease in cell viability after 24 to 48 hrs in presence of 2.5% fetal bovine serum by MTT assay; assay type: functional, cell-based; conditions: EA.hy 926
How it was run: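 EA.hy926 in DMEM with 2.5% FBS exposed 48 h to serial 1:2 compound dilutions spanning 0.125–50 μM. Viable cells measured by MTT (0.5 mg/mL, 4 h, A595/630 nm). IC50 (mean ± SEM) fitted by non-linear regression from eight or more points.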

HUVEC [11] = test: Antimigratory activity in HUVEC at 0.2 to 2 uM after 6 hrs in presence of 5% fetal bovine serum by transwell assay; assay type: functional, cell-based; conditions: Homo sapiens
How it was run: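 Serum-starved confluent HUVEC pre-treated overnight with compound or vehicle in 5% FBS medium. Then placed in the upper chamber of 8 µm-pore Transwells (6×10^4 cells/well) and allowed to migrate 6 h toward 5% FBS or starvation medium. Migrated cells fixed, H&E stained, and counted in five fields/well; expressed as % of control; replicates from two independent experiments.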

EA.hy 926 = test: Antiproliferative activity against human EAhy926 cells assessed as decrease in cell viability at 0.2 to 2 uM after 24 to 48 hrs in presence of 2.5% fetal bovine serum by MTT assay; assay type: functional, cell-based
How it was run: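 EA.hy926 seeded at 4×10^3/well, adhered 24 h, and starved 4 h in 0.25% BSA medium. Then treated with compound or 0.1% v/v DMSO in medium with 2.5% FBS for 48 h. MTT 0.5 mg/mL for 4 h, A595 with 630 nm correction, cell number from a standard curve. Expressed as % of DMSO control; replicates from two independent experiments.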

HUVEC (Homo sapiens) [12] = test: Antiproliferative activity against human HUVEC cells assessed as decrease in VEGF-165-induced cell growth at 0.5 to 2 uM after 24 to 48 hrs by MTT assay

- inhibition (HUVEC [4]): Active
- inhibition [7]: Active
- inhibition [8]: Active
- inhibition [9]: Active
SMILES: COc1ccc(Cn2nc(-c3ccccc3)c3cc(Nc4ccccc4)nc(N4CCNCC4)c32)cc1
- Activity (Mus musculus [1]): Non-Toxic
- Activity (HUVEC (Homo sapiens) [2]): Active
- Activity (Lewis lung carcinoma): Active
- inhibition (HUVEC [3]): Active
- Activity (Mus musculus [5]): Non-Toxic
- inhibition (HUVEC [6]): Active
- pIC50 [10]: 4.85
- Activity (HUVEC [11]): Active
- Activity (EA.hy 926): Active
- Activity (HUVEC (Homo sapiens) [12]): Active
